Data published in paper PMC10784678 (Food Chemistry: X, 2023).
Values after ≈ are worked out from the molar mass of the structure shown. Like-named read-outs stand apart in the source and are kept apart here.

Legend:
[1] = biological target: α-glucosidase (Saccharomyces cerevisiae, UniProt P53341); settings: read-out: IC50 α-glucosidase; ref Tan et al. (2017); cited from earlier work
[2] = biological target: T1, DPP-IV (Homo sapiens, UniProt P27487); assay: biochemical
[3] = ABTS radical scavenging activity; settings: positive control
Outline: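 Test fractions in 70 % ethanol at 2–8 µg/mL; positive control at 1–7 µg/mL. Radical made by holding 7 mM ABTS with 0.14 M K₂S₂O₈ for 14 h, then diluted 35-fold in anhydrous ethanol. Sample mixed with radical solution, 6 min dark at 30°C, A734.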

[4] = test system: Caco-2 cells; assay: Inhibition of H2O2-induced intracellular ROS production; format: cell-based; settings: positive control 10 μg/mL, 1.0 mmol/L H2O2 6 h; H2O2 group 181.61 %
[5] = test system: Caco-2 cells; assay: Cytoprotective activity against H2O2-induced cell apoptosis; format: cell-based; settings: positive control 10 μg/mL; H2O2 group 23.84 %, control 3.92 %
[6] = DPPH radical scavenging activity; settings: positive control
Outline: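 Test fractions in 80 % methanol at 2–14 µg/mL; positive control at 1–7 µg/mL. 50 µL sample plus 200 µL 0.1 mM DPPH in methanol, kept from light and shaken 30 min, then read at 517 nm.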

[7] = biological target: T1, DPP-IV; settings: read-out: IC50 DPP-IV; ref Li et al., 2022; cited from earlier work
[8] = read-out: IC50 DPP-Ⅳ, phenolic standards

T1 sequence (P27487 whole entry): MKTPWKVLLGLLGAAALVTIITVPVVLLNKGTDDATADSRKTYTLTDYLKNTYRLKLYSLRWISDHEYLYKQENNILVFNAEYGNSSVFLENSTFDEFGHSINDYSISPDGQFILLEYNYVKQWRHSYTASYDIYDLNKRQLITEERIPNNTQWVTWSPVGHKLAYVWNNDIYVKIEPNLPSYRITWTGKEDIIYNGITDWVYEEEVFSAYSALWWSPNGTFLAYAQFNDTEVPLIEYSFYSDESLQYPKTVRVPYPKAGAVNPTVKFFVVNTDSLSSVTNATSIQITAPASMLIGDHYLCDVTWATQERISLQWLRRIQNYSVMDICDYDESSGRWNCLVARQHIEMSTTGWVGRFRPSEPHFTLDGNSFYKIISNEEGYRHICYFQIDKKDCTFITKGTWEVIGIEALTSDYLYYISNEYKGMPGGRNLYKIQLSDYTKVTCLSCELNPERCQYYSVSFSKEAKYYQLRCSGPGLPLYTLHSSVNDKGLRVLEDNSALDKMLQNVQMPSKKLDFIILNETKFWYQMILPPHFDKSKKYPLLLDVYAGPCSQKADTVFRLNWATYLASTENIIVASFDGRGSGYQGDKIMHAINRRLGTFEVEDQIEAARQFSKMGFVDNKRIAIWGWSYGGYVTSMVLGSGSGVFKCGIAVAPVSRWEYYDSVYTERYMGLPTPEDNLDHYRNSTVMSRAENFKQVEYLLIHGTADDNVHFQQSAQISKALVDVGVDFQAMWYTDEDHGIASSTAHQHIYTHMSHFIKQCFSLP
Chain of α-glucosidase (P53341 whole entry): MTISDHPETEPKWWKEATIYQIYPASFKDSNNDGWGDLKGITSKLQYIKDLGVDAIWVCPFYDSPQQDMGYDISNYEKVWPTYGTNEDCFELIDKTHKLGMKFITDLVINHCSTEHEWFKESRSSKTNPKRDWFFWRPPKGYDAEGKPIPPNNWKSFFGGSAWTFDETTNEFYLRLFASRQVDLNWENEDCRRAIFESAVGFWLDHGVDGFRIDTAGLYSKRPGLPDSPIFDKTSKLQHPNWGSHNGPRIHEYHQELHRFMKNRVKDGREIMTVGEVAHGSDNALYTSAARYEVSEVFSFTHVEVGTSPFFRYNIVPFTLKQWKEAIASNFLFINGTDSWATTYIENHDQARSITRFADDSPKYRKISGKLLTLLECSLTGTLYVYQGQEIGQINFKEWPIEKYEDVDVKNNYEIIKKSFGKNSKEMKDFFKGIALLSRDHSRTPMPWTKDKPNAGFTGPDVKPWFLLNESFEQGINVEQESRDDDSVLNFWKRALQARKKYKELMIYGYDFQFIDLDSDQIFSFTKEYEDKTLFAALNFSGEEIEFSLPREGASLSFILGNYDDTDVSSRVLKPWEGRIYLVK

| SMILES | IC50 [2] [µM] | other results |
| --- | --- | --- |
| Oc1cc(O)c2c(c1)O[C@H](c1ccc(O)c(O)c1)[C@@H](O)C2 [catechin] | – | IC50 [1]: 13.4 µM |
| Oc1cc(O)c2c(c1)O[C@H](c1cc(O)c(O)c(O)c1)[C@@H](O)C2 [Gallocatechin] | 81.9 ± 2.54 | – |
| O=C(O)[C@]1(O)C[C@@H](O)[C@@H](O)[C@H](O)C1 [Quinic acid] | > 200 | – |
| Oc1cc(O)c2c(c1)O[C@H](c1ccc(O)c(O)c1)[C@H](O)[C@H]2c1c(O)cc(O)c2c1O[C@H](c1ccc(O)c(O)c1)[C@@H](O)C2 [Procyanidin B1] | > 200 | – |
| Oc1cc(O)c2c(c1)O[C@H](c1ccc(O)c(O)c1)[C@@H](O)C2 [(+) - Catechin] | – | IC50 [2, 8]: 132.8 ± 0.99 µM |
| COC(=O)[C@]1(O)C[C@@H](O)[C@@H](O)[C@H](OC(=O)/C=C/c2ccc(O)c(O)c2)C1 [Methyl chlorogenic acid] | – | IC50 [2, 8]: 192 ± 1.93 µM |
| O=C(O)c1ccccc1O [Salicylic acid] | > 200 | – |
| O=C1O[C@H]([C@@H](O)CO)C(O)=C1O [Vc] | – | IC50 ABTS radical scavenging [3]: 3.58 ± 0.03 µg/mL (≈ 20.3 µM); intracellular ROS level [4]: 110.92%; apoptosis rate [5]: 6.58%; IC50 DPPH radical scavenging [6]: 1.93 ± 0.01 µg/mL (≈ 11 µM) |
| O=C(O)c1ccc(O)c(O)c1 [Protocatechuic acid] | > 200 | – |
| Oc1cc(O)c2c(c1)O[C@H](c1ccc(O)c(O)c1)[C@H](O)C2 [(-) - Epicatechin] | 104.3 ± 0.95 | – |
| O=C1c2c(O)cc(O)cc2OC(c2ccc(O)c(O)c2)C1O (centres unmarked) [Taxifolin] | 78.92 ± 0.62 | – |
| O=C(O)/C=C/c1ccc(O)c(O)c1 [Caffeic acid] | 162.48 ± 0.16 | – |
| O=C(/C=C/c1ccc(O)c(O)c1)O[C@@H]1C[C@](O)(C(=O)O)C[C@@H](O)[C@H]1O [Chlorogenic acid] | 31.2 ± 2.58 | IC50 [7]: 78.8 µM |
